Assay results reported in ChEMBL document CHEMBL4033795, “Design, Synthesis, and Structure-Activity Relationship Study of 2-Oxo-3,4-dihydropyrimido[4,5- d]pyrimidines as New Colony Stimulating Factor 1 Receptor (CSF1R) Kinase Inhibitors” (J Med Chem, 2018).
pIC50: −log10 of the molar value.

Key:
[1] = target: Fibroblast growth factor receptor 3 (Homo sapiens, UniProt P22607); assay: Inhibition of cytoplasmic recombinant human His-tagged FGFR3 (399 to 806 residues) expressed in baculovirus using tyr4 peptide as substrate after 1 hr by FRET-based Z'-Lyte assay
[2] = target: Fibroblast growth factor receptor 4 (Homo sapiens, UniProt P22455); assay: Inhibition of cytoplasmic recombinant human His-tagged FGFR4 ([…] residues) expressed in baculovirus using tyr4 peptide as substrate after 1 hr by FRET-based Z'-Lyte assay
[3] = target: Mast/stem cell growth factor receptor Kit (Homo sapiens, UniProt P10721); assay: Inhibition of recombinant cytoplasmic human His-tagged KIT expressed in baculovirus using […] peptide as substrate after 1 hr by FRET-based Z'-Lyte assay
[4] = target: Receptor-type tyrosine-protein kinase FLT3 (Homo sapiens, UniProt P36888); assay: Inhibition of recombinant human His-tagged FLT3 (564 to 958 residues) expressed in baculovirus using poly (Glu,Tyr) as substrate after 2 hrs by PK-Light ATP assay
[5] = target: T1, Macrophage colony-stimulating factor 1 receptor (Mus musculus) (UniProt P09581); assay: Inhibition of CSF1R phosphorylation in mouse RAW264.7 cells preincubated for 6 hrs followed by CSF1 stimulation for 20 mins by Western blot analysis; assay type: cell-based
T1 sequence (whole entry): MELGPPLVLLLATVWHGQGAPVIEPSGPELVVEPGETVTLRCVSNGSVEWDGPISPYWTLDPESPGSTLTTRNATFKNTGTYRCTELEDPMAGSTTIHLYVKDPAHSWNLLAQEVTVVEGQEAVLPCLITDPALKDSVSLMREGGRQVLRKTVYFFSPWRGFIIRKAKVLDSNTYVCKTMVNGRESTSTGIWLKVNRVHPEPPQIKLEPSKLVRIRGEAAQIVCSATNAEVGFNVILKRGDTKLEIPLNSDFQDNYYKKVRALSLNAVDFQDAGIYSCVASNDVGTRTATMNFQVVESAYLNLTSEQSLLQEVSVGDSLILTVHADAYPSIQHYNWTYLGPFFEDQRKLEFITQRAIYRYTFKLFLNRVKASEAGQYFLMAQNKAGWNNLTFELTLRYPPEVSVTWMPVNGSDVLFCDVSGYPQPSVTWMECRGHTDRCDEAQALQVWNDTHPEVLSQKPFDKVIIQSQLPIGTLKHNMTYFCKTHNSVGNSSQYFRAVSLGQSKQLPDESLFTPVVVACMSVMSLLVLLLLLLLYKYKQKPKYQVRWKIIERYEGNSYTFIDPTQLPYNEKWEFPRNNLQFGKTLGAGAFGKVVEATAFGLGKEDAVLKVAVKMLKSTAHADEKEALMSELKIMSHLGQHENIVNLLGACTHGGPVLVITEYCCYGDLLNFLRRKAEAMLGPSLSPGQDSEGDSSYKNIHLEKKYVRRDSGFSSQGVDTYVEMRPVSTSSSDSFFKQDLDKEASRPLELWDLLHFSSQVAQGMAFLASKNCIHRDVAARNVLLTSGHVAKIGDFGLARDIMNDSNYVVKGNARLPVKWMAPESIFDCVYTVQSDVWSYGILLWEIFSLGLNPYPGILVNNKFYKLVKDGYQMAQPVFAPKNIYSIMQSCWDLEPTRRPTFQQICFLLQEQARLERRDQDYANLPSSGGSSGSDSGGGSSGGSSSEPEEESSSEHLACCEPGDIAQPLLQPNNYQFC
Method in brief: (§1)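 RAW264.7 cells were seeded, incubated overnight and treated 6 h with graded compound concentrations, then stimulated 20 min with CSF-1 (50 ng/mL). Lysates were run on 8−12% SDS-PAGE and immunoblotted for p-CSF1R (Tyr723), CSF1R, p-AKT, AKT and GAPDH. Bands were quantified and normalized to GAPDH. Mean ± SEM of at least three experiments.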

[6] = target: Ephrin type-A receptor 8 (Homo sapiens) (UniProt P29322); assay: Inhibition of recombinant human EPHA8 (Q608 to C920 residues) expressed in bacterial expression system at 100 nM by KINOMEscan assay relative to control
[7] = target: T1, Macrophage colony-stimulating factor 1 receptor (Mus musculus); assay: Inhibition of CSF1R in mouse RAW264.7 cells assessed as suppression of AKT phosphorylation preincubated for 6 hrs followed by CSF1 stimulation for 20 mins by Western blot analysis; assay type: cell-based; method in brief: as §1
[8] = target: Tyrosine-protein kinase Lyn (Homo sapiens) (UniProt P07948); assay: Inhibition of recombinant human LYN-B expressed in bacterial expression system at 100 nM by KINOMEscan assay relative to control
[9] = target: Vascular endothelial growth factor receptor 2 (Homo sapiens) (UniProt P35968); assay: Inhibition of human KDR (R787 to P1253 residues) expressed in mammalian expression system at 100 nM by KINOMEscan assay relative to control
RAW264.7 [10] = assay: Inhibition of protumorigenic potential of mouse RAW264.7 cells assessed as abrogation of human LNCAP cell growth enhancement of macrophages at 2 uM co-cultured for 48 hrs by CCK8 assay relative to control; assay type: functional; conditions: RAW264.7, 48 h
Method in brief: (§2)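 LNCaP cells, (2−4) × 10^5, were seeded in the lower transwell chamber. After 2 h, (1−2) × 10^6 RAW264.7 cells were added in a 0.4 μm insert. Compound at 0.016–2.0 μM was added to the top chamber and cells were cocultured 48 h at 37 °C. LNCaP cells were then imaged and counted by CCK8. Run three times, each in triplicate.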

[11] = target: Fibroblast growth factor receptor 1 (Homo sapiens, UniProt P11362); assay: Inhibition of cytoplasmic recombinant human His-tagged FGFR1 (308 to 731 residues) expressed in baculovirus using tyr4 peptide as substrate after 1 hr by FRET-based Z'-Lyte assay
Rattus norvegicus = assay: Apparent clearance in Sprague-Dawley rat at 25 mg/kg administered via oral gavage measured up to 72 hrs by LC/MS analysis; assay type: ADME, organism-based; conditions: in vivo, iv, 5 mg/kg, in the assay text read “5 mg/kg administered intravenously” for “25 mg/kg administered via oral gavage”
Method in brief: (§3)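 Male Sprague-Dawley rats, 4–6 weeks old, acclimatised 1 week, were dosed iv at 5 mg/kg or by oral gavage at 25 mg/kg. Vehicle was 2% DMSO, 4% EtOH, 4% castor oil, 90% H2O. Blood was drawn by orbital sinus puncture from 2 min to 72 h into heparinized tubes. Plasma was assayed by LC/MS with propranolol as internal standard. Three animals per group.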

RAW264.7 [12] = assay: Inhibition of protumorigenic potential of mouse RAW264.7 cells assessed as abrogation of human LNCAP cell growth enhancement of macrophages at 0.016 uM co-cultured for 48 hrs by CCK8 assay relative to control; assay type: functional; conditions: RAW264.7, 48 h; method in brief: as §2
RAW264.7 [13] = assay: Inhibition of protumorigenic potential of mouse RAW264.7 cells assessed as abrogation of human LNCAP cell growth enhancement of macrophages at 0.4 uM co-cultured for 48 hrs by CCK8 assay relative to control; assay type: functional; conditions: RAW264.7, 48 h; method in brief: as §2
[14] = AUC (0 to infinity) in Sprague-Dawley rat at 5 mg/kg, iv measured up to 72 hrs by LC/MS analysis; assay type: ADME, organism-based; set-up: dose 5 mg/kg, time infinity, route intravenous; conditions: in vivo; method in brief: as §3

Chain of Fibroblast growth factor receptor 1 (P11362 whole entry, the tested form may be a part): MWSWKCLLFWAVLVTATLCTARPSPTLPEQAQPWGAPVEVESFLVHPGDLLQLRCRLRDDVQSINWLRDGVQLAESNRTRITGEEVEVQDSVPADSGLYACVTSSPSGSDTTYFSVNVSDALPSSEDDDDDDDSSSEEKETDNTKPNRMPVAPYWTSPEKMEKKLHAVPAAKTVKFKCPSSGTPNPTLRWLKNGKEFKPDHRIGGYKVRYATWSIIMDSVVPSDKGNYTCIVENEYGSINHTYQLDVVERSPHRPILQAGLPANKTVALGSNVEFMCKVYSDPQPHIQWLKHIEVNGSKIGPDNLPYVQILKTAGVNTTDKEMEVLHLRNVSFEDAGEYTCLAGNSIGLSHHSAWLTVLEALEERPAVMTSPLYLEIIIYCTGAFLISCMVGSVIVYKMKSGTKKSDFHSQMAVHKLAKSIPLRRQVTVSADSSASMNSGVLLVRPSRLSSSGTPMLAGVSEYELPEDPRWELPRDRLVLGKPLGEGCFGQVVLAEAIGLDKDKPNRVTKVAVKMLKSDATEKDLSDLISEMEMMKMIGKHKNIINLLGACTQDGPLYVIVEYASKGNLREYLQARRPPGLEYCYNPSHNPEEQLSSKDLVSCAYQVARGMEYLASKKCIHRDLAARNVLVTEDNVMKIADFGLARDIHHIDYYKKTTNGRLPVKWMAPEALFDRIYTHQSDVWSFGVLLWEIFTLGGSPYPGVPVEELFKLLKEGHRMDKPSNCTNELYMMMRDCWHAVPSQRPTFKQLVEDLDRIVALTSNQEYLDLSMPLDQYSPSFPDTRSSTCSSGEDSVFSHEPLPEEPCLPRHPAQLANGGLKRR
Chain of Fibroblast growth factor receptor 3 (P22607 whole entry, the tested form may be a part): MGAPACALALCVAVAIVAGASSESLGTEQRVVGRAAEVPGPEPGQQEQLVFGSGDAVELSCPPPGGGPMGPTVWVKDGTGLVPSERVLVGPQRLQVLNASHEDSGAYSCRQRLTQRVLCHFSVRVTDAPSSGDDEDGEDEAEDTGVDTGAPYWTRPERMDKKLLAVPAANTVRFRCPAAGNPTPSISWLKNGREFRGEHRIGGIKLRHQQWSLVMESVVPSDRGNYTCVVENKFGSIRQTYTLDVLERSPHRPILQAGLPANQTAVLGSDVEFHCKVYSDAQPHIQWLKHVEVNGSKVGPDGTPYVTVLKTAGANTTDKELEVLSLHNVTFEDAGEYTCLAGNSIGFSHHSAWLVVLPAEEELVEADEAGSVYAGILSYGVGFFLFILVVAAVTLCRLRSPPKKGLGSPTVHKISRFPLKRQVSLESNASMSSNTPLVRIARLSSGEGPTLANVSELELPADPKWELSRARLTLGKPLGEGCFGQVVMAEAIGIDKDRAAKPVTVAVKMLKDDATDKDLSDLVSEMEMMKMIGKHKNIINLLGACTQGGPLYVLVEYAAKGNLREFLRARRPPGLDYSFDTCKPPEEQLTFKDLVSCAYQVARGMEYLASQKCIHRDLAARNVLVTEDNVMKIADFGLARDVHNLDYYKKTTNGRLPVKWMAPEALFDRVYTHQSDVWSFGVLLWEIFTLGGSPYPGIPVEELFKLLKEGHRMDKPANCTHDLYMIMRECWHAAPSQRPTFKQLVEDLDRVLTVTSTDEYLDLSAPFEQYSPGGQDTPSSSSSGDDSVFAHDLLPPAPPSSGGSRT
Chain of Ephrin type-A receptor 8 (Homo sapiens) (P29322 whole entry, the tested form may be a part): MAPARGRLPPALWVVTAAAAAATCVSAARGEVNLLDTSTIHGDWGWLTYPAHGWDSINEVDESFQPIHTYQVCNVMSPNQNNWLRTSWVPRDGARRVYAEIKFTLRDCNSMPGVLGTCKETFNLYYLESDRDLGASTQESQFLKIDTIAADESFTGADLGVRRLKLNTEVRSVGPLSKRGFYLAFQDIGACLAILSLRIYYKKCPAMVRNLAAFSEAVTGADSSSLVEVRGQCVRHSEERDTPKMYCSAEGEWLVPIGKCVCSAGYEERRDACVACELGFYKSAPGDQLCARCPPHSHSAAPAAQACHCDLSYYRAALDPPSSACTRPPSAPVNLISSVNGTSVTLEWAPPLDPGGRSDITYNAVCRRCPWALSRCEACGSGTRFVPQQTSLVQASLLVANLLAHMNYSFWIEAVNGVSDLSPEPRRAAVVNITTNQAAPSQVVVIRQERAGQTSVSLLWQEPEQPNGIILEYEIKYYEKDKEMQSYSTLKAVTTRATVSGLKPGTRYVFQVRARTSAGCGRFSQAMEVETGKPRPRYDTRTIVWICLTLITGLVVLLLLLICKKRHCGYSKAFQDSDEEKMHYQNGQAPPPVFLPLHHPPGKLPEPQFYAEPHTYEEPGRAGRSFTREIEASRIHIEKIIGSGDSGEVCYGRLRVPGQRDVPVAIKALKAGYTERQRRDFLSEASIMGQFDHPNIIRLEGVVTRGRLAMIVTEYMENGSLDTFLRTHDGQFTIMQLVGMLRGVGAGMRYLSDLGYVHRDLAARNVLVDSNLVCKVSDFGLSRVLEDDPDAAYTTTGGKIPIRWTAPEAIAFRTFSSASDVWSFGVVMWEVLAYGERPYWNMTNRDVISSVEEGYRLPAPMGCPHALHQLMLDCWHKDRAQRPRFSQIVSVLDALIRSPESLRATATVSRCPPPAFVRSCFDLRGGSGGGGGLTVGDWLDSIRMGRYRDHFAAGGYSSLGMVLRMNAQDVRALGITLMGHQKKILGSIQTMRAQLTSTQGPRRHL
Chain of Fibroblast growth factor receptor 4 (P22455 whole entry): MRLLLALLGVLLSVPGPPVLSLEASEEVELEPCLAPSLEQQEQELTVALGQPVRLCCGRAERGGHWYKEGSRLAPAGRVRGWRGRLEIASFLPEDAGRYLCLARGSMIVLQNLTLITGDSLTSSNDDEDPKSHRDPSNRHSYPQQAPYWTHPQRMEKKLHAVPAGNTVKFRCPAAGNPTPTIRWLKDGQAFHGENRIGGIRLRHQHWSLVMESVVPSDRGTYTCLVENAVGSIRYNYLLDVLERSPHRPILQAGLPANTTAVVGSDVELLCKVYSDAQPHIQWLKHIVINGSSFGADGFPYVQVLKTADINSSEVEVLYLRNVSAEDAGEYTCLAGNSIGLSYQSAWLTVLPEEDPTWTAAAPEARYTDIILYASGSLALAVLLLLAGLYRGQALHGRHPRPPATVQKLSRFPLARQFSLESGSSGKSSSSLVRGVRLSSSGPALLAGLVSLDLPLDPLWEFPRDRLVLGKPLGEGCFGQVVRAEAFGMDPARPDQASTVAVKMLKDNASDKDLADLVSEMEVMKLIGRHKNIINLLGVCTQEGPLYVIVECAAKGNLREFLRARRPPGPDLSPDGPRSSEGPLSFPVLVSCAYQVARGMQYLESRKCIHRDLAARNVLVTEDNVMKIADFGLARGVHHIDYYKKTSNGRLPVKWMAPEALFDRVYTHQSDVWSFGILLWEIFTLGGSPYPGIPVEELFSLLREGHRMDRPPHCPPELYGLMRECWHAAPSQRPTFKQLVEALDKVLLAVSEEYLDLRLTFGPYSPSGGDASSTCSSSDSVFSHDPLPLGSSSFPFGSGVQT
Chain of Tyrosine-protein kinase Lyn (Homo sapiens) (P07948 2-512 limits assumed): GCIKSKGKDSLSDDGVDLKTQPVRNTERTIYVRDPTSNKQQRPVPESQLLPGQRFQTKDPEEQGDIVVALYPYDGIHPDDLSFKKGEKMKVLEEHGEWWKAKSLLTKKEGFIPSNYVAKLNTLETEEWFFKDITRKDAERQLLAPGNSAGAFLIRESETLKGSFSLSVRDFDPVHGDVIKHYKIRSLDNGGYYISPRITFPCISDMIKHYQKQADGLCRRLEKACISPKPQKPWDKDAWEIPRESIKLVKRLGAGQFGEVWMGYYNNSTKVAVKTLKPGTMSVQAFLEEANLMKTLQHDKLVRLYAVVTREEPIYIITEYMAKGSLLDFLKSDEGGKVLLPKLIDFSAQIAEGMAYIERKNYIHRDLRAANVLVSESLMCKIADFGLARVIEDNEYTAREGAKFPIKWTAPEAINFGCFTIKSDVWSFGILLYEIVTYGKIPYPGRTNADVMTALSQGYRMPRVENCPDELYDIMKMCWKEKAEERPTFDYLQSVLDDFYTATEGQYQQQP
Chain of Receptor-type tyrosine-protein kinase FLT3 (P36888 whole entry, the tested form may be a part): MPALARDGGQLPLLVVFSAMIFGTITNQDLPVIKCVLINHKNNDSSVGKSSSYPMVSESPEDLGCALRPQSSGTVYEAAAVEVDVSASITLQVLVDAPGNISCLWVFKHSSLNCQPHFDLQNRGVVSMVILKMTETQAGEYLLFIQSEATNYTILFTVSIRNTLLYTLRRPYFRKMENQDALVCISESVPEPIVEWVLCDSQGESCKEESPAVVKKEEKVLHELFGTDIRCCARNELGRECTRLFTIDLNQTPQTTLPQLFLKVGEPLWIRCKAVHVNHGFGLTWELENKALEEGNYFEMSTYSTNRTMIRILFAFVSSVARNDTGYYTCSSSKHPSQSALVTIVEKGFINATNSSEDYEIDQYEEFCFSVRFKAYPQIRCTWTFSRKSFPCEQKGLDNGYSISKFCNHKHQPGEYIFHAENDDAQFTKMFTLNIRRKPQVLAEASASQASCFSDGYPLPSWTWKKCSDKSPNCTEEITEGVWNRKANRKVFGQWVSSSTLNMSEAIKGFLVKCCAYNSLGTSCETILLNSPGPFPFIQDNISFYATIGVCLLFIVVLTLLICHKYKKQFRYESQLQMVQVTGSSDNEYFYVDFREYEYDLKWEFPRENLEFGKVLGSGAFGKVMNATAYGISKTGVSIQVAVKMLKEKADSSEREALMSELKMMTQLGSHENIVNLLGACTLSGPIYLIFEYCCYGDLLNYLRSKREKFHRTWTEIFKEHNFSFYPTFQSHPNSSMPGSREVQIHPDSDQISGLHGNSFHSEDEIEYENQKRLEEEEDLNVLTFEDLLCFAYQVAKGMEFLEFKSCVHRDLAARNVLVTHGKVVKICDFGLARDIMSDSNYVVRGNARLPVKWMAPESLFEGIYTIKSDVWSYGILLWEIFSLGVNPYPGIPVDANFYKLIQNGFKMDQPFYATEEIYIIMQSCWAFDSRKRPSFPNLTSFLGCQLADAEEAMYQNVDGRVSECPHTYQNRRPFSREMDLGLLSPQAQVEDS

Structure (SMILES): CCC(=O)N1CC[C@H](N2C(=O)N(c3cc(OC)ccc3Cl)Cc3cnc(Nc4ccc(N5CCN(C6COC6)CC5)c(C)c4)nc32)C1
- pIC50 [1]: 7.40
- pIC50 [2]: 6.78
- pIC50 [3]: 7.52
- pIC50 [4]: 7.43
- inhibition [5]: Dose-dependent effect
- inhibition [6]: > 90%
- inhibition [7]: Dose-dependent effect
- inhibition [8]: > 90%
- inhibition [9]: > 90%
- inhibition at 2 µM (RAW264.7 [10]): 94.6%
- pIC50 [11]: 8.00
- CL(app) (Rattus norvegicus): 28.8 mL/min/kg
- inhibition at 0.016 µM (RAW264.7 [12]): 63.4%
- inhibition at 0.4 µM (RAW264.7 [13]): 85%
- AUC(0-inf) [14]: 2910 ng·h/mL
